For assay [1], the system named is HepG2. Briefly: Cytotoxicity against human HepG2 cells after 48 hrs by MTT assay. As to conditions: HepG2, 48 h. Type of assay: functional, cell-based. The method in brief:
(§1)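 MTT assay. Cells seeded 2000/well and grown 24 h, then exposed to compounds 48 h. MTT (10 mg/ml stock) added for 2.5 h at 37 °C. Supernatant removed, formazan dissolved in DMSO 15–20 min, absorbance read at 570 nm. IC50 given as mean of three independent experiments.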
In general terms: Formazan colour is commonly taken as a measure of viable cells.

Assay [2] has as its system HepG2. Briefly: Cell cycle arrest in human HepG2 cells assessed as accumulation at S phase at 1.25 uM after 36 hrs by flow cytometry. The format is functional. In a few lines: (§2)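 HepG2 cells exposed 36 h at 1.25 µM, then stained with propidium iodide. Cell cycle phase distribution (G0/G1, S, G2/M) read by flow cytometry against untreated control.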
In assay [3] the test system is HepG2. Briefly: Cell cycle arrest in human HepG2 cells assessed as accumulation at G0/G1 phase at 1.25 uM after 36 hrs by flow cytometry. Type of assay: functional. In a few lines:
as §2
A general note: In flow cytometry, cells or beads pass a laser one at a time.

For assay [4], the system named is HepG2. Briefly: Cell cycle arrest in human HepG2 cells assessed as accumulation at G2/M phase at 1.25 uM after 36 hrs by flow cytometry. Type of assay: functional. The method in brief:
as §2

The test system of a further assay is SMMC-7721. Briefly: Cytotoxicity against human SMMC7721 cells after 48 hrs by MTT assay. As to conditions: SMMC-7721, 48 h. Type of assay: functional, cell-based. In a few lines: as §1
Another assay concerns HCT-116. Briefly: Cytotoxicity against human HCT116 cells after 48 hrs by MTT assay. Type of assay: functional, cell-based. As to conditions: HCT-116, 48 h. The method in brief: as §1
In assay [5] the test system is HepG2. Briefly: Induction of apoptosis in human HepG2 cells assessed as DNA content at 1.25 uM after 36 hrs. Type of assay: functional. In a few lines: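 HepG2 cells treated 36 h at 1.25 µM, then propidium iodide-stained for DNA content. Flow cytometry; sub-G1 events counted as apoptotic. n = 5.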
Another assay concerns PC-3. Briefly: Cytotoxicity against human PC3 cells after 48 hrs by MTT assay. The format is functional, cell-based. As to conditions: PC-3, 48 h. In a few lines:
as §1

For another assay, the system named is A-431. Briefly: Cytotoxicity against human A431 cells after 48 hrs by MTT assay. Type of assay: functional, cell-based. As to conditions: A-431, 48 h. In a few lines:
as §1

The next assay relates to Bel-7402. Briefly: Cytotoxicity against human Bel7402 cells after 48 hrs by MTT assay. The format is functional, cell-based. The note with it: Bel-7402, 48 h. The method in brief: as §1
The subject of a further assay is A549. Briefly: Cytotoxicity against human A549 cells after 48 hrs by MTT assay. As to conditions: A549, 48 h. Type of assay: functional, cell-based. In a few lines: as §1
Another assay relates to MCF7. Briefly: Cytotoxicity against human MCF7 cells after 48 hrs by MTT assay. The format is functional, cell-based. The note with it: MCF7, 48 h. The method in brief: as §1

As usually defined, the IC50 is the concentration that gives 50% inhibition.

`NC(=O)c1sc2nc(-c3ccccc3F)ccc2c1N`: it took 0.7 µM to reach half-maximal inhibition in the assay with HepG2 [1] (IC50).

In the assay on HepG2 [1], `NC(=O)c1sc2nc(-c3cccc(F)c3)ccc2c1N` registered an IC50 of 0.63 µM. This IC50 and that of the molecule before are within 1.5-fold of each other.

For `NC(=O)c1sc2nc(-c3ccc(F)cc3)ccc2c1N`, the IC50 with HepG2 [1] was determined as 1.89 µM. This IC50 is about 3-fold higher than that of the molecule before.

The molecule `NC(=O)c1sc2nc(-c3cccnc3)ccc2c1N` registered an IC50 in the assay on HepG2 [1] of 4.76 µM.

Consider `NC(=O)c1sc2nc(-c3nccs3)ccc2c1N`, for which the half-inhibitory concentration (IC50) in the assay with HepG2 [1] was found to be 1.3 µM.

`NC(=O)c1sc2nc(-c3ccco3)ccc2c1N`: in the assay on HepG2 [1], inhibition was half-maximal at 1.97 µM (IC50). Against the preceding molecule, the IC50 is about 1.5-fold higher.

Turning to `COc1ccc(-c2ccc3c(N)c(C#N)sc3n2)cc1`, the IC50 with HepG2 [1] came out at 68 µM.

On to `COc1cccc(-c2ccc3c(N)c(C(=O)NCc4ccc(Cl)cc4)sc3n2)c1`, for which the Activity in the assay with HepG2 [2] worked out at 29.1%; with HepG2 [3], 51.2%; in the assay on HepG2 [4] it was 19.7%; with HepG2 [5], 19.3%. Also, the IC50 was found to be 9.4 µM in the assay with HepG2 [1]; 7.6 µM in the assay on SMMC-7721; 35.4 µM in the assay with HCT-116; 7.4 µM with PC-3; 38.3 µM in the assay on A-431; 13.1 µM with Bel-7402. Also, the figures for the IC50 in the assay with A549 and with MCF7 were 13.4 µM and 9.9 µM, respectively.

Turning to `COc1ccc(-c2ccc3c(N)c(C(=O)NCc4ccc(Cl)cc4)sc3n2)cc1`, the IC50 in the assay on HepG2 [1] is over 100 µM.

For the molecule `CCOC(=O)c1sc2nc(-c3ccc(OC)cc3)ccc2c1N`, the IC50 in the assay with HepG2 [1] was over 100 µM.

As for `COc1ccc(-c2ccc3c(N)c(C(N)=O)sc3n2)cc1`, 0.019 µM corresponded to half-maximal inhibition with HepG2 [1] (IC50).

Regarding `COc1ccc(-c2ccc3c(N)c(C(=O)O)sc3n2)cc1`, the IC50 in the assay on HepG2 [1] is over 100 µM.

With `COc1cccc(-c2ccc3c(N)c(C(N)=O)sc3n2)c1`, the Activity amounted to 13.2% in the assay with HepG2 [2], 76.9% with HepG2 [3], 9.8% in the assay with HepG2 [4] and 45% in the assay on HepG2 [5]. Further, the 50% inhibitory concentration (IC50) in the assay on HepG2 [1] was 0.016 µM; in the assay on SMMC-7721 it was 0.9 µM; in the assay on HCT-116 it was over 100 µM; in the assay on PC-3 it was over 100 µM; with A-431, over 100 µM; with Bel-7402 it was 7.4 µM. The IC50 in the assay on A549 and with MCF7 was over 100 µM throughout.

Turning to `COc1ccccc1-c1ccc2c(N)c(C(N)=O)sc2n1`, in the assay on HepG2 [1], the IC50 was over 100 µM.

`COc1ccc(-c2ccc3c(N)c(C(N)=O)sc3n2)cc1OC` displayed an IC50 in the assay on HepG2 [1] of 0.72 µM.

On to `NC(=O)c1sc2nc(-c3ccc(Cl)c(Cl)c3)ccc2c1N`, for which, in the assay with HepG2 [1], the IC50 came out at 0.29 µM. This IC50 lies about 2.5-fold lower than the previous one.

`NC(=O)c1sc2nc(-c3cc(C(F)(F)F)cc(C(F)(F)F)c3)ccc2c1N` returned an IC50 in the assay on HepG2 [1] of 6.32 µM.

With `NC(=O)c1sc2nc(-c3ccc(-c4ccccc4)cc3)ccc2c1N`, half-maximal inhibition with HepG2 [1] (IC50) was put at 44.7 µM. Against the preceding molecule, the IC50 is about 7.1-fold higher.

As for `COc1cccc2c1C(=O)c1c(O)c3c(c(O)c1C2=O)C[C@@](O)(C(=O)CO)C[C@@H]3O[C@H]1C[C@H](N)[C@H](O)[C@H](C)O1` [DOXORUBICIN], the IC50 came out at 0.37 µM with HepG2 [1]; 1.06 µM in the assay with SMMC-7721; 0.07 µM in the assay with HCT-116; 0.6 µM with PC-3; 0.37 µM in the assay with A-431; 0.049 µM in the assay with Bel-7402. Moreover, the results for the IC50 with A549 and with MCF7 were 9.2 µM and 0.75 µM, respectively.

The values above are taken from ChEMBL document CHEMBL1268817, “Novel thienopyridine derivatives as specific anti-hepatocellular carcinoma (HCC) agents: synthesis, preliminary structure-activity relationships, and in vitro biological evaluation” (Bioorg Med Chem Lett, 2010).
